Assay results as given in ChEMBL document CHEMBL1148284, “Antagonist analogue of 6-[3'-(1-adamantyl)-4'-hydroxyphenyl]-2-naphthalenecarboxylic acid (AHPN) family of apoptosis inducers that effectively blocks AHPN-induced apoptosis but not cell-cycle arrest” (2004).
Activity calls are given as the source filed them. No cut-off for these calls is given here.

What was measured:
MDA-MB-231 [1] = assay: Induction of apoptosis in MDA-MB-231 breast cancer cells after 96 hr at 1E-6M; assay type: functional, Homo sapiens
Procedure, shortened: (§1)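 Cells exposed to agonist in medium with 0.1% Me2SO vehicle: HL-60R for 24 h, MDA-MB-231 for 96 h. Cells fixed and stained with acridine orange; apoptotic nuclei scored by nuclear fragmentation in 200-cell fields. Percent apoptosis is the average of triplicates.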

MDA-MB-231 [2] = assay: Induction of apoptosis in MDA-MB-231 breast cancer cells after 96 hr at 0.5E-6M; assay type: functional, Homo sapiens; procedure, shortened: as §1
HL-60 [3] = assay: Induction of apoptosis in HL60R leukemia cells after 24 hr r treatment at 1E-6M; assay type: functional, Homo sapiens; procedure, shortened: as §1
HL-60 [4] = assay: Induction of apoptosis in HL60R leukemia cells after 24 hr r treatment at 0.1E-6M; assay type: functional, Homo sapiens; procedure, shortened: as §1
NCI-H460 [5] = assay: Inhibition of H460 cell proliferation after 144 hr treatment at 1E-6M; assay type: functional, Homo sapiens
Procedure, shortened: (§2)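 H460 lung cancer cells grown in RPMI 1640 with 10% FCS and treated 144 h (0.1% Me2SO vehicle). Nuclei stained with DAPI and scored under fluorescence microscopy. Value is the average of triplicates.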

NCI-H460 [6] = assay: Inhibition of H460 cell proliferation after 144 hr treatment at 0.1E-6M; assay type: functional, Homo sapiens; procedure, shortened: as §2
[7] = target: T1, Retinoic acid receptor beta (Homo sapiens) (UniProt P10826); assay: Transcriptional activation in CV-1 cells expressing RAR beta at 1E-6M; assay type: functional, cell-based; settings: Cercopithecidae
T1 sequence (whole entry): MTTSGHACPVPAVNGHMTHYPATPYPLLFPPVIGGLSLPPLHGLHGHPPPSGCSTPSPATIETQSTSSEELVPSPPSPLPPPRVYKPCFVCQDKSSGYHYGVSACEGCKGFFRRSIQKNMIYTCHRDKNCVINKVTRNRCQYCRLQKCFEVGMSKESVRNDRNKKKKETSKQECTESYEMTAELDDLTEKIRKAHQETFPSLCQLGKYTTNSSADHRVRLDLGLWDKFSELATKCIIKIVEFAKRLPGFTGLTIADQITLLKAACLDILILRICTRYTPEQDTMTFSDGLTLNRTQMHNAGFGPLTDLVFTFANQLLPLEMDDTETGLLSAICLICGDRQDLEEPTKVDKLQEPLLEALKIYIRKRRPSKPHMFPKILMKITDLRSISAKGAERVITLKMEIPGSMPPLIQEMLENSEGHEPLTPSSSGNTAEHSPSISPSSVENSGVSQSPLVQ

[8] = target: T2, Retinoic acid receptor gamma (Homo sapiens) (UniProt P13631); assay: Transcriptional activation in CV-1 cells expressing RAR gamma at 1E-6M; assay type: functional, cell-based; settings: Cercopithecidae
T2 sequence (whole entry): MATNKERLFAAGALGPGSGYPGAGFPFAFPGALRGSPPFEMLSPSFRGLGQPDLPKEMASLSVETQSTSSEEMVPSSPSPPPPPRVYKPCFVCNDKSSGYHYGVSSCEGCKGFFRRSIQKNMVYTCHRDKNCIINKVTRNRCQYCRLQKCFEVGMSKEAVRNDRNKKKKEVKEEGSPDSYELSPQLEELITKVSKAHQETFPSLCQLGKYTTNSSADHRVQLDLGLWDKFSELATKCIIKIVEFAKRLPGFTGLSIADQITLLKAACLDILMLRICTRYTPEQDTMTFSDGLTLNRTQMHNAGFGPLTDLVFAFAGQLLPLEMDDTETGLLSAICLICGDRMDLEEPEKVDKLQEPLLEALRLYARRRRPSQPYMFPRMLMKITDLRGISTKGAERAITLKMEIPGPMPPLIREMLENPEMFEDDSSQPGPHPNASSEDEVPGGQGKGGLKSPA
Procedure, shortened: (§3)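 CV-1 cells in DMEM with 10% FCS, calcium-precipitate transfected with (TREpal)2-tk-CAT plus RAR expression vector and β-gal vector. After 20 h, switched to 5% charcoal-stripped FCS and treated 24 h. CAT activity normalized to β-gal and expressed relative to 1.0 × 10^-6 M trans-RA as 100%.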

[9] = target: T3, Retinoic acid receptor alpha (Homo sapiens) (UniProt P10276); assay: Transcriptional activation in CV-1 cells expressing RAR alpha at 1E-6M; assay type: functional, cell-based; settings: Cercopithecidae; procedure, shortened: as §3
T3 sequence (whole entry): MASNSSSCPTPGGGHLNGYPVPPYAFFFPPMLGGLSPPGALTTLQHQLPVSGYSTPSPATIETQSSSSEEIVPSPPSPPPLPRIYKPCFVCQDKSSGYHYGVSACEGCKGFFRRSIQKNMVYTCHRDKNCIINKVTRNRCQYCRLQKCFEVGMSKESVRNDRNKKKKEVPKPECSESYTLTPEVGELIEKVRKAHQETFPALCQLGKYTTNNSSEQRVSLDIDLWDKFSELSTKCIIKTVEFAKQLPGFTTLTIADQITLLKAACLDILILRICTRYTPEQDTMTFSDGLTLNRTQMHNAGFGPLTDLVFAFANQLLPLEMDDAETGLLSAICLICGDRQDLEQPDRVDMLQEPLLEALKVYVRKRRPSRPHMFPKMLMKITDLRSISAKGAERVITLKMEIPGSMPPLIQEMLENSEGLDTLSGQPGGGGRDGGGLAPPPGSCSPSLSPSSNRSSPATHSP

NCI-H460 [10] = assay: Suppression of H460 lung cancer cell apoptosis induced by 1E-6M 5-Cl-AHPN; From 34% to 9%; assay type: functional, Homo sapiens
Procedure, shortened: (§4)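 H460 and LNCaP cells (RPMI 1640, 10% FCS) treated 36 h with 1.0 × 10^-6 M inducer alone or with 1.0 × 10^-6 M antagonist. Cells trypsinized, fixed in 3.7% paraformaldehyde, stained with DAPI (50 µg/mL), and apoptotic nuclear morphology scored by fluorescence microscopy. Apoptosis = apoptotic/total cells × 100.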

LNCaP = assay: Suppression of LNCaP prostate cancer cell apoptosis induced by 1E-6M 5-Cl-AHPN; From 31% to 15%; assay type: functional, Homo sapiens; procedure, shortened: as §4
MCF7 = assay: Inhibition of MCF-7 cell proliferation at 1E-7M; Inhibitory activity; assay type: functional, cell-based; settings: Homo sapiens
BT-20 = assay: Inhibition of BT-20 breast cancer cell proliferation at 1E-7 M; Inhibitory activity; assay type: functional, cell-based; settings: Homo sapiens
[11] = target: T4, Retinoic acid receptor RXR-alpha (Homo sapiens) (UniProt P19793); assay: Displacement of [3H]9-cis-RA from Retinoic acid receptor RXR-alpha LBD
T4 sequence (whole entry): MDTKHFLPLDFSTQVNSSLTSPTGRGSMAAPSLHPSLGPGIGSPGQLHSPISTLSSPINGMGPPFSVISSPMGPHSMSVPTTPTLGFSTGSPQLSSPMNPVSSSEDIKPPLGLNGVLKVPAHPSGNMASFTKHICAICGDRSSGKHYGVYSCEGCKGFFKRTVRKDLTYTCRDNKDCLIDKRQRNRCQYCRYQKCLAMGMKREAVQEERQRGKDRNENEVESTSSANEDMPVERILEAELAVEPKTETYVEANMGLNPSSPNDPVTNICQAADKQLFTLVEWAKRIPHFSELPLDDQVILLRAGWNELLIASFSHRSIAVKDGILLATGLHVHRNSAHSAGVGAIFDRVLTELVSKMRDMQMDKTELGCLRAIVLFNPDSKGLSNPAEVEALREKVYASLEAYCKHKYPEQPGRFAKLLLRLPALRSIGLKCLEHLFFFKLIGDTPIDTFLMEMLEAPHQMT
Procedure, shortened: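 Bacterially expressed receptor LBDs (RARs as GST fusions, RXRα as His6 fusion; about 1.0 × 10^-8 M) incubated with 1.0 × 10^-9 M [11,12-3H2]9-cis-RA (43 Ci/mmol), with or without 1.0 × 10^-9 M unlabeled competitor. Bound and free radioligand separated by Sephadex G-50 gel filtration; mean ± SEM of three independent experiments.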

MDA-MB-468 = assay: Inhibition of MDA-MB-468 cell proliferation at 0.5E-6M; Inhibitory activity; assay type: functional, cell-based; settings: Homo sapiens
Procedure, shortened: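 MDA-MB-468 cells (1.0 × 10^5) seeded in DMEM/F12 with 5% FBS; after 24 h, 0.5 × 10^-6 M agent added, with or without 2.0 × 10^-6 M antagonist. Incubated 72 h, then proliferation read by colorimetric assay relative to the agent-alone control. Triplicates, 0.1% Me2SO.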

Transcriptional activation [7] [%]	Transcriptional activation [8] [%]	Transcriptional activation [9] [%]	Displacement [11] [%]	SMILES	Apoptosis (MDA-MB-231 [1]) [%]	Apoptosis (MDA-MB-231 [2]) [%]	Apoptosis (HL-60 [3]) [%]	Apoptosis (HL-60 [4]) [%]	Inhibition (NCI-H460 [5]) [%]	Inhibition (NCI-H460 [6]) [%]	Suppression (NCI-H460 [10]) [%]	Suppression (LNCaP) [%]	inhibition (MCF7)	inhibition (BT-20)	inhibition (MDA-MB-468)
				Cc1cc(/C=C/C(=O)O)ccc1-c1ccc(O)c(C23CC4CC(CC(C4)C2)C3)c1	30	5	95	10							
				O=C(O)c1ccc2c(Cl)c(-c3ccc(O)c(C45CC6CC(CC(C6)C4)C5)c3)ccc2c1	41	21	94	62	71	56					
85	103	8		O=C(O)/C=C/c1ccc(-c2ccc(O)c(C34CC5CC(CC(C5)C3)C4)c2)cc1 [ADAROTENE]	58	53	98	90							
				CC(=O)NCCCOc1cc(/C=C/C(=O)O)ccc1-c1ccc(O)c(C23CC4CC(CC(C4)C2)C3)c1	1	0	0	0			9	15			
				Cc1c(-c2ccc(O)c(C34CC5CC(CC(C5)C3)C4)c2)ccc2cc(C(=O)O)ccc12		14	70	29					Inhibitory activity	Inhibitory activity	
78	88	21		O=C(O)c1ccc2cc(-c3ccc(O)c(C45CC6CC(CC(C6)C4)C5)c3)ccc2c1 [O-DEMETHYLATED ADAPALENE]	46	26	98	78	80	20					
				CCOc1cc(/C=C/C(=O)O)ccc1-c1ccc(O)c(C23CC4CC(CC(C4)C2)C3)c1			29	0	52	14					
			16	O=C(O)/C=C/c1ccc(-c2ccc(O)c(C34CC5CC(CC(C5)C3)C4)c2)c(Cl)c1	43	31	94	51							Active
